Experimental data reported in ChEMBL document CHEMBL4304739, “Discovery of 3-(Indol-5-yl)-indazole Derivatives as Novel Myeloid Differentiation Protein 2/Toll-like Receptor 4 Antagonists for Treatment of Acute Lung Injury” (J Med Chem, 2019).
Calls of active or inactive are those of the source. The rule behind the calls is not given here.

Experiments:
[1] = target: Toll-like receptor 4 (Homo sapiens, UniProt O00206); experiment: Binding affinity to recombinant human C-terminal 10His-tagged TLR4 (Glu24 to Lys631 residues) expressed in mouse NS0 cells by surface plasmon resonance analysis
[2] = system: Mus musculus; experiment: Antiinflammatory activity in LPS-induced C57BL/6 mouse model of acute lung injury assessed as reduction in IL1beta mRNA level at 10 mg/kg, iv pretreated for 15 mins followed by LPS stimulation and measured after 6 hrs by SYBR green staining-based qRT-PCR analysis; format: functional, organism-based
Procedure, shortened: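 Total lung RNA extracted, with DNase I removal of residual DNA. Quantitative PCR with mouse gene primers; each gene normalized to β-actin. C57BL/6 mice given compound iv 15 min before intraperitoneal LPS (20 mg/kg) and killed at 6 h.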

[3] = target: Tyrosine-protein kinase ABL1 (Homo sapiens) (UniProt P00519); experiment: Inhibition of wild-type human non-phosphorylated ABL1 (S229 to K512 residues) expressed in mammalian expression system at 1 uM by Kinomescan method
Procedure, shortened: (§1)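 KINOMEscan competition binding screen at 1 μM compound. Results reported as % of control = (test − positive control)/(DMSO negative control − positive control) × 100, where lower values mean stronger hits.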

[4] = target: Aurora kinase A (Homo sapiens) (UniProt O14965); experiment: Inhibition of wild-type human partial length AURKA (E122 to K401 residues) expressed in mammalian expression system at 1 uM by Kinomescan method
Procedure, shortened: (§2)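 Binding-competition screen on the KINOMEscan platform, run by the provider, with the test compound at 1 μM. Readout is percent of control: (test signal − positive control signal)/(negative control signal − positive control signal) × 100. The DMSO negative control is set as 100% Ctrl and a control compound as 0% Ctrl. Lower values mean stronger hits.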

[5] = target: Tyrosine-protein kinase receptor UFO (Homo sapiens) (UniProt P30530); experiment: Inhibition of wild-type human partial length AXL (R497 to Y821 residues) expressed in bacterial expression system at 1 uM by Kinomescan method; procedure, shortened: as §2
[6] = target: Bone morphogenetic protein receptor type-2 (Homo sapiens) (UniProt Q13873); experiment: Inhibition of wild-type human partial length BMPR2 (R179 to Q526 residues) expressed in mammalian expression system at 1 uM by Kinomescan method; procedure, shortened: as §2
[7] = target: Casein kinase I isoform delta (Homo sapiens) (UniProt P48730); experiment: Inhibition of wild-type human full length CSNK1D (M1 to K409 residues) expressed in bacterial expression system at 1 uM by Kinomescan method; procedure, shortened: as §1
[8] = target: Receptor tyrosine-protein kinase erbB-4 (Homo sapiens) (UniProt Q15303); experiment: Inhibition of wild-type human partial length ERBB4 (L690 to K994 residues) expressed in bacterial expression system at 1 uM by Kinomescan method; procedure, shortened: as §2
[9] = target: Fibroblast growth factor receptor 2 (Homo sapiens) (UniProt P21802); experiment: Inhibition of wild-type human partial length FGFR2 (D457 to E769 residues) expressed in bacterial expression system at 1 uM by Kinomescan method; procedure, shortened: as §2
[10] = target: Fibroblast growth factor receptor 3 (Homo sapiens) (UniProt P22607); experiment: Inhibition of wild-type human partial length FGFR3 (R442 to S771 residues) expressed in bacterial expression system at 1 uM by Kinomescan method; procedure, shortened: as §2
[11] = target: Insulin-like growth factor 1 receptor (Homo sapiens) (UniProt P08069); experiment: Inhibition of wild-type human partial length IGF1R (L972 to D1294 residues) expressed in bacterial expression system at 1 uM by Kinomescan method; procedure, shortened: as §2
[12] = target: Inhibitor of nuclear factor kappa-B kinase subunit alpha (Homo sapiens) (UniProt O15111); experiment: Inhibition of wild-type human full length IKK-alpha (M1 to E745 residues) expressed in mammalian expression system at 1 uM by Kinomescan method; procedure, shortened: as §1
[13] = target: Insulin receptor (Homo sapiens) (UniProt P06213); experiment: Inhibition of wild-type human partial length INSR (P997 to E1318 residues) expressed in mammalian expression system at 1 uM by Kinomescan method; procedure, shortened: as §2
[14] = target: Tyrosine-protein kinase JAK2 (Homo sapiens) (UniProt O60674); experiment: Inhibition of wild-type human partial length JAK2 JH1 catalytic domain (A829 to G1132 residues) expressed in mammalian expression system at 1 uM by Kinomescan method; procedure, shortened: as §2
[15] = target: Phosphatidylinositol 4,5-bisphosphate 3-kinase catalytic subunit gamma isoform (Homo sapiens) (UniProt P48736); experiment: Inhibition of wild-type human partial length PIK3CG (S144 to A1102 residues) expressed in mammalian expression system at 1 uM by Kinomescan method; procedure, shortened: as §2
[16] = target: Serine/threonine-protein kinase pim-1 (Homo sapiens) (UniProt P11309); experiment: Inhibition of wild-type human partial length PIM1 (A15 to K313 residues) expressed in bacterial expression system at 1 uM by Kinomescan method; procedure, shortened: as §2
[17] = target: Serine/threonine-protein kinase pim-2 (Homo sapiens) (UniProt Q9P1W9); experiment: Inhibition of wild-type human partial length PIM2 (M1 to E291 residues) expressed in bacterial expression system at 1 uM by Kinomescan method; procedure, shortened: as §2
[18] = target: cAMP-dependent protein kinase catalytic subunit alpha (Homo sapiens) (UniProt P17612); experiment: Inhibition of wild-type human partial length PKAC-alpha (G10 to F351 residues) expressed in bacterial expression system at 1 uM by Kinomescan method; procedure, shortened: as §2
[19] = target: Proto-oncogene tyrosine-protein kinase receptor Ret (Homo sapiens) (UniProt P07949); experiment: Inhibition of wild-type human partial length RET (E713 to D1014 residues) expressed in bacterial expression system at 1 uM by Kinomescan method; procedure, shortened: as §2
[20] = target: Rho-associated protein kinase 2 (Homo sapiens) (UniProt O75116); experiment: Inhibition of wild-type human partial length ROCK2 (M1 to T431 residues) expressed in mammalian expression system at 1 uM by Kinomescan method; procedure, shortened: as §2
[21] = target: NUAK family SNF1-like kinase 2 (Homo sapiens) (UniProt Q9H093); experiment: Inhibition of wild-type human partial length SNARK (P22 to A333 residues) expressed in mammalian expression system at 1 uM by Kinomescan method
Procedure, shortened: (§3)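 Single-concentration screen at 1 μM on the KINOMEscan panel (98 kinases), run by the platform provider. Results are given as percent of control: % Ctrl = [(test signal − positive control signal)/(negative control signal − positive control signal)] × 100. DMSO serves as negative control (100% Ctrl) and a control compound as positive control (0% Ctrl). Lower values mean stronger binding hits.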

[22] = target: High affinity nerve growth factor receptor (Homo sapiens) (UniProt P04629); experiment: Inhibition of wild-type human partial length TRKA (G475 to G790 residues) expressed in mammalian expression system at 1 uM by Kinomescan method; procedure, shortened: as §3
[23] = target: Vascular endothelial growth factor receptor 2 (Homo sapiens) (UniProt P35968); experiment: Inhibition of wild-type human partial length VEGFR2 (R787 to P1253 residues) expressed in mammalian expression system at 1 uM by Kinomescan method; procedure, shortened: as §3
[24] = target: Tyrosine-protein kinase ZAP-70 (Homo sapiens) (UniProt P43403); experiment: Inhibition of wild-type human partial length ZAP70 (D20 to G299 residues) expressed in mammalian expression system at 1 uM by Kinomescan method; procedure, shortened: as §3

In the case of `O=C(Nc1ccc2[nH]nc(-c3ccc4[nH]ccc4c3)c2c1)c1c(Cl)cccc1Cl`, the Kd [1] is reported as 146 µM, the Activity [2] is reported as “Active” and the inhibition [3] is reported as “inactive”. For the same compound, the inhibition [4] was “inactive”, the inhibition [5] was “inactive” and the inhibition [6] was “inactive”. The inhibition [7] was “inactive”, the inhibition [8] was “inactive” and the inhibition [9] was “inactive”. The inhibition [10] was “inactive”, the inhibition [11] was “inactive” and the inhibition [12] was “inactive”. For the same compound, the inhibition [13] was “inactive”, the inhibition [14] was “inactive” and the inhibition [15] was “inactive”. The inhibition [16] was “inactive”, the inhibition [17] was “inactive” and the inhibition [18] was “inactive”. The inhibition [19] was “inactive”, the inhibition [20] was “inactive” and the inhibition [21] was “inactive”. For the same compound, the inhibition [22] was “inactive”, the inhibition [23] was “inactive” and the inhibition [24] was “inactive”.
